Assay [1] deals with T1, D(1A) dopamine receptor (Homo sapiens, UniProt P21728). Put plainly: Agonist activity at human dopamine D1 receptor expressed in HEK293 cells assessed as intracellular calcium by fluorescence microplate reader. The class given is functional, cell-based. Summed up:
(§1)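 Human receptor in HEK293 cells, loaded 45 min at 37 °C with Oregon Green 488 BAPTA-1/AM plus Pluronic F-127 in Krebs-HEPES buffer (pH 7.4). Cells were suspended, plated and held 30 min at 37 °C, 5% CO2. Test compound was injected at rising concentrations. Fluorescence was read at ex 485/em 520 nm for 30 s. Maximum intensity was fitted with a sigmoidal curve. At least two experiments, 4 or 6 replicates each.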

In assay [2] the target is T2, D(2) dopamine receptor (Homo sapiens, UniProt P14416). Put plainly: Agonist activity at human dopamine D2L receptor expressed in HEK293 cells assessed as intracellular calcium by fluorescence microplate reader. It is filed as functional, cell-based. Summed up: as §1
(Calcium assays in cells follow changes in intracellular calcium, usually with a dye or a luminescent sensor.)

Assay [3] has as its target T1, D(1A) dopamine receptor. The assay can be described thus: Antagonist activity at human dopamine D1 receptor expressed in HEK293 cells assessed as SKF-38393-induced intracellular calcium by fluorescence microplate reader. It is filed as functional, cell-based. The method in brief: (§2)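 They were then injected with standard agonist at 1 µM final: SKF 38393 for D1, quinpirole for D2L. Fluorescence was read at ex 485/em 520 nm for 30 s. Peak signal was fitted with a sigmoidal curve. At least two experiments, 4 or 6 replicates each.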

Assay [4] addresses T2, D(2) dopamine receptor. Put plainly: Antagonist activity at human dopamine D2L receptor expressed in HEK293 cells assessed as quinpirole-induced intracellular calcium by fluorescence microplate reader. It is filed as functional, cell-based. The method in brief:
as §2

Assay [5] addresses T2, D(2) dopamine receptor. Put plainly: Displacement of [3H]spiperone from human dopamine D2L receptor expressed in CHO cells by scintillation counting. It is filed as cell-based.
In a further assay the target is T3, D(4) dopamine receptor (Homo sapiens, UniProt P21917).
T3 sequence (P21917 whole entry): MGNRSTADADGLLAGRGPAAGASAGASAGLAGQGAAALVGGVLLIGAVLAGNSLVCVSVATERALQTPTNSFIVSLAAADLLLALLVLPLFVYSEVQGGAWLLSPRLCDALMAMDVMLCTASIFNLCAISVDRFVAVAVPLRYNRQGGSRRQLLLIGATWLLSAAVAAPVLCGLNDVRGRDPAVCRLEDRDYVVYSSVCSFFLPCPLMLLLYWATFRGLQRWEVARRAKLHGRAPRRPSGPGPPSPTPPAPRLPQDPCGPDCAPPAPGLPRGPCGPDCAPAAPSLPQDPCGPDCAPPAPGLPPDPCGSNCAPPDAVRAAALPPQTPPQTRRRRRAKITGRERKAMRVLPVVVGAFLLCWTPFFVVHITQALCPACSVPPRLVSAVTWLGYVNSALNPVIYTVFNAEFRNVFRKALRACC
Put plainly: Displacement of [3H]spiperone from human dopamine D4 receptor expressed in CHO cells by scintillation counting. It is filed as cell-based. Background: Displacement assays read how much labelled ligand stays bound in the presence of the test substance.

Assay [6] addresses D(3) dopamine receptor (Homo sapiens, UniProt P35462). The assay can be described thus: Displacement of [3H]spiperone from human dopamine D3 receptor expressed in CHO cells by scintillation counting. The class given is cell-based.
The target of another assay is D(1B) dopamine receptor (Homo sapiens, UniProt P21918). Put plainly: Displacement of [3H]SCH23390 from human dopamine D5 receptor expressed in CHO cells by scintillation counting. It is filed as cell-based.
For assay [7], the target named is T1, D(1A) dopamine receptor. The assay can be described thus: Displacement of [3H]SCH23390 from human dopamine D1 receptor expressed in CHO cells by scintillation counting. It is filed as cell-based.
Assay [8] deals with D(3) dopamine receptor (Rattus norvegicus, UniProt P19020). Put plainly: Displacement of [3H]spiperone from rat dopamine D3 receptor expressed in CHO cells by scintillation counting. It is filed as cell-based.

Active and inactive are the calls of the source. No cut-off for these calls is given here.

T1 sequence (P21728 whole entry): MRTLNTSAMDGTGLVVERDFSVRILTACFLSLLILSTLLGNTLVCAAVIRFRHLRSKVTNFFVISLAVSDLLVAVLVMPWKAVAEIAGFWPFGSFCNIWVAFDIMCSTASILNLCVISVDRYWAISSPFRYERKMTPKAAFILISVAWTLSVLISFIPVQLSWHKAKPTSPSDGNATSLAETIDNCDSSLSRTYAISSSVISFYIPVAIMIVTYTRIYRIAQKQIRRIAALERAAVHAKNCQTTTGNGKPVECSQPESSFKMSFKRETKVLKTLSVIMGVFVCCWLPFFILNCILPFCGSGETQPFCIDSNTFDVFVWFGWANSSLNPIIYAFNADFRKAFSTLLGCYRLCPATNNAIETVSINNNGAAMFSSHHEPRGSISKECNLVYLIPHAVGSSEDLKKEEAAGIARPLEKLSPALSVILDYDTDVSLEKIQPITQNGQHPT
Sequence of D(3) dopamine receptor (Homo sapiens, UniProt P35462) (P35462 whole entry): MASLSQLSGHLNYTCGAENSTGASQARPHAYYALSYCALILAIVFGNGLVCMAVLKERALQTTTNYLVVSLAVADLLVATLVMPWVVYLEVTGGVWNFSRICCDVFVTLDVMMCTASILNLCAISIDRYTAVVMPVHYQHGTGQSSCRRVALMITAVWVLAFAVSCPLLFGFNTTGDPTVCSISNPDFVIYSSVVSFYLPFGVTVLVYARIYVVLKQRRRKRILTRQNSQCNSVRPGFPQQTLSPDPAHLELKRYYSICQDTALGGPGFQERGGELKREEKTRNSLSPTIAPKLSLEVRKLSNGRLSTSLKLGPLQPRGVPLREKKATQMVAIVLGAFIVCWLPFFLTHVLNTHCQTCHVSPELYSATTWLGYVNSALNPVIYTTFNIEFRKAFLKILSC
T2 sequence (P14416 whole entry): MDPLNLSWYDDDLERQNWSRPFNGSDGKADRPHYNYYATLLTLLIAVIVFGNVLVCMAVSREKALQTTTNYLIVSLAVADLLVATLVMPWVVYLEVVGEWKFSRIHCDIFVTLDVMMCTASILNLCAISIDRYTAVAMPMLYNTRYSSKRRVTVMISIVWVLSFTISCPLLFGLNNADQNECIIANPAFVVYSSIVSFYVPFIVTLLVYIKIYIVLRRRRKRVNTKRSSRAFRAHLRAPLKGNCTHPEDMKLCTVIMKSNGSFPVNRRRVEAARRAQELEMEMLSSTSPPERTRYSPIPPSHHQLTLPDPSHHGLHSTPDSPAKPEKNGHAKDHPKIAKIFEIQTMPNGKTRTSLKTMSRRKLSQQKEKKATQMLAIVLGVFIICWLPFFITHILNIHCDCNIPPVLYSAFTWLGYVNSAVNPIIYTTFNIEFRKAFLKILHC
Sequence of D(1B) dopamine receptor (P21918 whole entry): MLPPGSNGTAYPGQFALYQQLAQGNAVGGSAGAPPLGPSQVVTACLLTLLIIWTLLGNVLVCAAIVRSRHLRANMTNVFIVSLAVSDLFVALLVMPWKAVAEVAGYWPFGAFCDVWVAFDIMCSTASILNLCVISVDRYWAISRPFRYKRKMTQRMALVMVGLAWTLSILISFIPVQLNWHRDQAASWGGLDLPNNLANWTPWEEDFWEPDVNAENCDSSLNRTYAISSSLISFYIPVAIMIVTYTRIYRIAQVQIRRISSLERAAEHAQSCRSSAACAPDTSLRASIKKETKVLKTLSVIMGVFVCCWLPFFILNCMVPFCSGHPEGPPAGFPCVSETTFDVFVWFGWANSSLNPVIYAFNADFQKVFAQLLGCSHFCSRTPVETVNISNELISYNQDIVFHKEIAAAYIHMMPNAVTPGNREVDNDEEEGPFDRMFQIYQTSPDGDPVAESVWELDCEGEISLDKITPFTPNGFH
Sequence of D(3) dopamine receptor (Rattus norvegicus, UniProt P19020) (P19020 whole entry): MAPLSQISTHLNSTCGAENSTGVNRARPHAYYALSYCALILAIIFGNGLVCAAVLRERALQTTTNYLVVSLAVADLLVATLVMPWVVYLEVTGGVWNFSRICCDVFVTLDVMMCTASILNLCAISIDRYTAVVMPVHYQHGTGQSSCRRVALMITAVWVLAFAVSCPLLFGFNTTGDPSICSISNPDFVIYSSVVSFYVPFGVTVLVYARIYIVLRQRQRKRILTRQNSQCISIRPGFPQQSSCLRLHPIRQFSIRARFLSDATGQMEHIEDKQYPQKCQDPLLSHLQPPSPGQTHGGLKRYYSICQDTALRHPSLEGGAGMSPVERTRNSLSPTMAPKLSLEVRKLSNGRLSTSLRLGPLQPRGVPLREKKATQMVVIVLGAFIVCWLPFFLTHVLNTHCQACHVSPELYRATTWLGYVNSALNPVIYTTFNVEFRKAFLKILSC

For the compound `CN1CCc2ccccc2Cc2ccc(O)cc2CC1`, the result at D(1A) dopamine receptor [1] and on D(2) dopamine receptor [2] was inactive. Besides, the result at D(1A) dopamine receptor [3] and on D(2) dopamine receptor [4] was Active.
A word on the Ki: it is the equilibrium dissociation constant of an inhibitor or competing ligand from its target. For `COc1ccc2c(c1)CCCN(C)Cc1ccccc1C2`, the Ki is > 10000 nM at D(2) dopamine receptor [5]; > 10000 nM at D(4) dopamine receptor; > 10000 nM at D(3) dopamine receptor [6]; > 10000 nM at D(1B) dopamine receptor; 1260 nM on D(1A) dopamine receptor [7]. In addition, the result at D(1A) dopamine receptor [1] and on D(2) dopamine receptor [2] was inactive. Besides, the outcome at D(1A) dopamine receptor [3] and at D(2) dopamine receptor [4] was Active.
With `CCc1cc(OC)ccc1C1Cc2ccccc2CN1C` (stereo unspecified), the Ki at D(2) dopamine receptor [5], on D(4) dopamine receptor, at D(3) dopamine receptor [6], at D(1B) dopamine receptor and at D(1A) dopamine receptor [7] was > 10000 nM throughout. The outcome at D(1A) dopamine receptor [1] and on D(2) dopamine receptor [2] was inactive. For the same compound, the result on D(1A) dopamine receptor [3] and at D(2) dopamine receptor [4] was Active.
For the compound `Oc1cc2c(cc1O)[C@H]1c3ccccc3CN[C@@H]1CC2`, the result on D(1A) dopamine receptor [1] and on D(2) dopamine receptor [2] was inactive. Also, the outcome on D(1A) dopamine receptor [3] and on D(2) dopamine receptor [4] was Active.
As for `CN1CCCc2cc(O)ccc2Cc2ccccc2C1`, the result at D(1A) dopamine receptor [1] was inactive. The inhibition constant (Ki) came to 1810 nM at D(1B) dopamine receptor and 2070 nM at D(1A) dopamine receptor [7]. Moreover, the result on D(1A) dopamine receptor [3] was Active.
`COc1cc2c(cc1O)[C@@H]1Cc3ccc(O)c(OC)c3CN1CC2` [STEPHOLIDINE]: the inhibition constant (Ki) came to 974 nM on D(2) dopamine receptor [5]; 3750 nM at D(4) dopamine receptor; 4.4 nM on D(1B) dopamine receptor; 5.9 nM on D(1A) dopamine receptor [7]; 30 nM at D(3) dopamine receptor [8]. Further, the outcome on D(1A) dopamine receptor [1] and at D(2) dopamine receptor [2] was inactive. Also, the outcome at D(1A) dopamine receptor [3] and at D(2) dopamine receptor [4] was Active.
Consider `Cc1ccccc1CC1c2ccc(O)cc2CCN1C` (stereo unspecified), for which the figures for the Ki at D(2) dopamine receptor [5] and at D(1A) dopamine receptor [7] were 2720 nM and 3020 nM, respectively. Further, the result at D(1A) dopamine receptor [1] and at D(2) dopamine receptor [2] was inactive. The result at D(1A) dopamine receptor [3] and at D(2) dopamine receptor [4] was Active.
In the case of `Oc1ccc2c(c1)CCN1CCc3ccccc3C21` (stereo unspecified), the Ki at D(2) dopamine receptor [5], on D(4) dopamine receptor, at D(3) dopamine receptor [6], on D(1B) dopamine receptor and at D(1A) dopamine receptor [7] was > 10000 nM in each case. The result on D(1A) dopamine receptor [1] and at D(2) dopamine receptor [2] was inactive. Besides, the result at D(1A) dopamine receptor [3] and at D(2) dopamine receptor [4] was Active.
With `CN1CCc2cc(O)ccc2CCc2ccccc2C1`, the result on D(1A) dopamine receptor [1] and at D(2) dopamine receptor [2] was inactive. Also, the result on D(1A) dopamine receptor [3] and at D(2) dopamine receptor [4] was Active.
As for `COc1ccc2c(c1)CCN(C)CCc1ccccc1C2`, the affinity on D(4) dopamine receptor, expressed as Ki, was 43.4 nM. Further, the outcome on D(1A) dopamine receptor [1] and on D(2) dopamine receptor [2] was inactive. The outcome at D(1A) dopamine receptor [3] and at D(2) dopamine receptor [4] was Active.
With `COc1ccc2c(c1)CCN1Cc3ccccc3CC21` (stereo unspecified), the Ki at D(2) dopamine receptor [5] came out at 320 nM; at D(4) dopamine receptor, 2560 nM; at D(3) dopamine receptor [6] it was 251 nM; at D(1B) dopamine receptor, 185 nM; on D(1A) dopamine receptor [7], 183 nM. The outcome on D(1A) dopamine receptor [1] and on D(2) dopamine receptor [2] was inactive. The result on D(1A) dopamine receptor [3] and at D(2) dopamine receptor [4] was Active.
Consider `COc1ccc2c(c1)CCN(C)Cc1ccccc1CC2`, for which the Ki at D(2) dopamine receptor [5] is > 10000 nM; at D(4) dopamine receptor it was > 10000 nM; on D(3) dopamine receptor [6], > 10000 nM; at D(1B) dopamine receptor, 1510 nM; at D(1A) dopamine receptor [7] it was 1730 nM. For the same compound, the outcome at D(1A) dopamine receptor [1] and at D(2) dopamine receptor [2] was inactive. The result on D(1A) dopamine receptor [3] and on D(2) dopamine receptor [4] was Active.
Take `COc1ccc2c(c1)CCN(C)C2Cc1ccccc1C` (stereo unspecified): the Ki on D(2) dopamine receptor [5] was 7370 nM; on D(4) dopamine receptor it was 6640 nM; at D(3) dopamine receptor [6], > 10000 nM; at D(1B) dopamine receptor, > 10000 nM; on D(1A) dopamine receptor [7], 2350 nM. The result on D(1A) dopamine receptor [1] and at D(2) dopamine receptor [2] was inactive. Further, the result on D(1A) dopamine receptor [3] and on D(2) dopamine receptor [4] was Active.
As for `Oc1ccc2c(c1)CCN1Cc3ccccc3CC21` (stereo unspecified), the Ki turned out to be 486 nM at D(2) dopamine receptor [5]; 5090 nM at D(4) dopamine receptor; 306 nM on D(3) dopamine receptor [6]; 41.1 nM on D(1B) dopamine receptor; 136 nM on D(1A) dopamine receptor [7]. The outcome at D(1A) dopamine receptor [1] and at D(2) dopamine receptor [2] was inactive. The outcome at D(1A) dopamine receptor [3] and on D(2) dopamine receptor [4] was Active.
Consider `COc1ccc2c(c1)CCN1CCc3ccccc3C21` (stereo unspecified), for which the result on D(1A) dopamine receptor [1] and at D(2) dopamine receptor [2] was inactive. This compound also gave a Ki at D(1A) dopamine receptor [7] of 2120 nM. Also, the outcome at D(1A) dopamine receptor [3] and on D(2) dopamine receptor [4] was Active.
As to `COc1ccc2c(c1)CCCN1Cc3ccccc3C21` (stereo unspecified), at D(1A) dopamine receptor [1], the outcome was inactive. In addition, the outcome at D(1A) dopamine receptor [3] was Active.

Source of the values: ChEMBL document CHEMBL1152600, “Dibenzazecine scaffold rebuilding--is the flexibility always essential for high dopamine receptor affinities?” (Bioorg Med Chem, 2009).
